# Results reported in ChEMBL document CHEMBL1781928, “Thiazolylmethyl ortho-substituted phenyl glucoside library as novel C-aryl glucoside SGLT2 inhibitors” (Eur J Med Chem, 2011).
# Biological target: T1, Sodium/glucose cotransporter 2 (Homo sapiens, UniProt P31639)
# T1 sequence (P31639 whole entry): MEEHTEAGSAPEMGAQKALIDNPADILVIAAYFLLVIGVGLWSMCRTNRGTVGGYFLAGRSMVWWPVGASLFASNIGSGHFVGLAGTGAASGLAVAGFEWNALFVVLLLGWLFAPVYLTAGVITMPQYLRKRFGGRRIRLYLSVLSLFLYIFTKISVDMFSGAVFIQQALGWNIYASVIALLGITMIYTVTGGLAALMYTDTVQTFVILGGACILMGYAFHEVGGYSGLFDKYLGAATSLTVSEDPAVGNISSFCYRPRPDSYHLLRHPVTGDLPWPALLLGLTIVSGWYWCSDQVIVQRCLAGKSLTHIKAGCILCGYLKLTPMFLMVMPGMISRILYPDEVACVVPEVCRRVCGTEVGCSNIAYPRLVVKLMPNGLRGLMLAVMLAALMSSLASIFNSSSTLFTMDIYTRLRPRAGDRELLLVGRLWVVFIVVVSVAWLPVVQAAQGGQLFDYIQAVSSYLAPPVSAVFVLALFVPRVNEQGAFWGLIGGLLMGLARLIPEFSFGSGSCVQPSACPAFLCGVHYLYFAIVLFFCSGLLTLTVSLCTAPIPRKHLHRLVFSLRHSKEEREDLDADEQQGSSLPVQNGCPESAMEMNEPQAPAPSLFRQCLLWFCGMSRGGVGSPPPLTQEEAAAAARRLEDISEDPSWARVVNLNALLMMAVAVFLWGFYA
# Assay: Inhibition of human SGLT2 expressed in CHO cells assessed as [14C]-alpha-methyl-D-glucopyranoside uptake after 2 hrs by liquid scintillation counter
# Type: cell-based
# Summary of the method: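 hSGLT2 cDNA from adult kidney, stably transfected into CHO cells. They were pretreated 10 min at 37 °C in choline-chloride buffer (pH 7.4), then taken up 2 h at 37 °C in NaCl buffer with 1 mM unlabeled AMG plus ¹⁴C-AMG (8 uM) and inhibitor or DMSO. Two washes in buffer containing 10 mM AMG. IC₅₀ by nonlinear regression.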
row,Structure (SMILES),IC50 [µM]
1,C=CCOCc1cc(Cl)c(Cc2ncc(-c3ccco3)s2)cc1[C@@H]1O[C@H](CO)[C@@H](O)[C@H](O)[C@H]1O,0.0175
2,CCCOc1cc(Cl)c(Cc2ncc(-c3ccco3)s2)cc1[C@@H]1O[C@H](CO)[C@@H](O)[C@H](O)[C@H]1O,0.0216
3,C=CCCOc1cc(Cl)c(Cc2ncc(-c3ccco3)s2)cc1[C@@H]1O[C@H](CO)[C@@H](O)[C@H](O)[C@H]1O,0.0328
4,CN(C)CCOc1cc(Cl)c(Cc2ncc(-c3ccco3)s2)cc1[C@@H]1O[C@H](CO)[C@@H](O)[C@H](O)[C@H]1O,0.713
5,OCc1cc(Cl)c(Cc2ncc(-c3ccoc3)s2)cc1[C@@H]1O[C@H](CO)[C@@H](O)[C@H](O)[C@H]1O,0.0205
6,C=CCOCc1cc(Cl)c(Cc2ncc(-c3ccoc3)s2)cc1[C@@H]1O[C@H](CO)[C@@H](O)[C@H](O)[C@H]1O,0.0387
7,C=CCOCc1cc(Cl)c(Cc2ncc(-c3cccs3)s2)cc1[C@@H]1O[C@H](CO)[C@@H](O)[C@H](O)[C@H]1O,0.0162
8,OC[C@H]1O[C@@H](c2cc(Cc3ncc(-c4ccc(F)cc4)s3)c(Cl)cc2F)[C@H](O)[C@@H](O)[C@@H]1O,0.0274

# The next compounds have a lower IC50 than those just listed; values first:
row,IC50 [µM],Structure (SMILES)
1,0.00215,COc1cc(Cl)c(Cc2ncc(-c3ccco3)s2)cc1[C@@H]1O[C@H](CO)[C@@H](O)[C@H](O)[C@H]1O
2,0.00159,COc1cc(Cl)c(Cc2ncc(-c3cccs3)s2)cc1[C@@H]1O[C@H](CO)[C@@H](O)[C@H](O)[C@H]1O
3,0.00118,CCOc1cc(Cl)c(Cc2ncc(-c3ccsc3)s2)cc1[C@@H]1O[C@H](CO)[C@@H](O)[C@H](O)[C@H]1O
4,0.00223,C#CCOc1cc(Cl)c(Cc2ncc(-c3ccco3)s2)cc1[C@@H]1O[C@H](CO)[C@@H](O)[C@H](O)[C@H]1O
5,0.00581,OCc1cc(Cl)c(Cc2ncc(-c3ccco3)s2)cc1[C@@H]1O[C@H](CO)[C@@H](O)[C@H](O)[C@H]1O
6,0.00588,OCc1cc(Cl)c(Cc2ncc(-c3cccs3)s2)cc1[C@@H]1O[C@H](CO)[C@@H](O)[C@H](O)[C@H]1O
7,0.00223,OCc1cc(Cl)c(Cc2ncc(-c3ccsc3)s2)cc1[C@@H]1O[C@H](CO)[C@@H](O)[C@H](O)[C@H]1O
8,0.01,C=CCOCc1cc(Cl)c(Cc2ncc(-c3ccsc3)s2)cc1[C@@H]1O[C@H](CO)[C@@H](O)[C@H](O)[C@H]1O
9,0.00224,OC[C@H]1O[C@@H](c2cc(Cc3ncc(-c4ccco4)s3)c(Cl)cc2Cl)[C@H](O)[C@@H](O)[C@@H]1O
